Experimental data: ChEMBL document CHEMBL2417474, “Synthesis, antiproliferative and anti-inflammatory activities of some novel 6-aryl-2-(p-(methanesulfonyl)phenyl)-4,5-dihydropyridazi-3(2H)-ones” (Eur J Med Chem, 2013)

Key:
CAKI-1 = test: Growth inhibition of human CAKI-1 cells assessed as cell growth at 10 uM after 48 hrs by sulforhodamine B assay; format: functional; conditions: CAKI-1, 48 h, read-out: Activity
RXF 393 [1] = test: Growth inhibition of human RXF393 cells after 48 hrs by sulforhodamine B assay; format: functional; conditions: RXF 393, 48 h
Outline: (§1)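 NCI 60-cell-line panel. Cells were grown in medium with 5% fetal calf serum and 2 mM L-glutamine, then preincubated 24 h in plates. Compounds were added from DMSO at five 10-fold concentrations from 100 to 0.01 µM and left on cells continuously for 48 h. Cell growth was read by sulforhodamine B protein stain. GI50 is the concentration that halves net protein increase relative to control cells.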

NCI-H460 = test: Growth inhibition of human NCI-H460 cells after 48 hrs by sulforhodamine B assay; format: functional; conditions: NCI-H460, 48 h; outline: as §1
HL-60(TB) = test: Growth inhibition of human HL-60(TB) cells assessed as cell growth at 10 uM after 48 hrs by sulforhodamine B assay; format: functional; conditions: HL-60, 48 h, read-out: Activity
IGROV-1 = test: Growth inhibition of human IGROV1 cells assessed as cell growth at 10 uM after 48 hrs by sulforhodamine B assay; format: functional; conditions: IGROV-1, 48 h, read-out: Activity
CCRF-CEM = test: Growth inhibition of human CCRF-CEM cells after 48 hrs by sulforhodamine B assay; format: functional, cell-based
Outline: (§2)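 NCI 60-cell-line panel grown in RPMI-type medium with 5% fetal calf serum and 2 mM L-glutamine. Cells preincubated 24 h, then exposed continuously for 48 h to compound in DMSO at 10^-4 to 10^-8 M (five 10-fold levels). Growth read by SRB protein stain. GI50 is the concentration giving a 50% reduction in net protein increase relative to control cells.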

SF-539 = test: Growth inhibition of human SF539 cells after 48 hrs by sulforhodamine B assay; format: functional; conditions: SF-539, 48 h; outline: as §1
[2] = Growth inhibition of human EKVX cells assessed as cell growth at 10 uM after 48 hrs by sulforhodamine B assay; format: functional; conditions: read-out: Activity
SK-MEL-5 = test: Growth inhibition of human SK-MEL-5 cells after 48 hrs by sulforhodamine B assay; format: functional; conditions: SK-MEL-5, 48 h; outline: as §1
ACHN = test: Growth inhibition of human ACHN cells after 48 hrs by sulforhodamine B assay; format: functional; outline: as §2
SK-OV-3 = test: Growth inhibition of human SKOV3 cells assessed as cell growth at 10 uM after 48 hrs by sulforhodamine B assay; format: functional; conditions: SK-OV-3, 48 h, read-out: Activity
K562 = test: Growth inhibition of human K562 cells after 48 hrs by sulforhodamine B assay; format: functional; conditions: K562, 48 h; outline: as §2
HOP-92 = test: Growth inhibition of human HOP92 cells after 48 hrs by sulforhodamine B assay; format: functional; conditions: HOP-92, 48 h; outline: as §2
MCF7 = test: Growth inhibition of human MCF7 cells after 48 hrs by sulforhodamine B assay; format: functional; conditions: MCF7, 48 h; outline: as §2
OVCAR-4 = test: Growth inhibition of human OVCAR4 cells assessed as cell growth at 10 uM after 48 hrs by sulforhodamine B assay; format: functional; conditions: OVCAR-4, 48 h, read-out: Activity
[3] = Growth inhibition of human NCI-ADR-RES cells assessed as cell growth at 10 uM after 48 hrs by sulforhodamine B assay; format: functional; conditions: read-out: Activity
TK-10 [4] = test: Growth inhibition of human TK10 cells assessed as cell growth at 10 uM after 48 hrs by sulforhodamine B assay; format: functional; conditions: TK-10, 48 h, read-out: Activity
Outline: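 Single-dose NCI screen. Tumor lines were cultured in medium with 5% fetal calf serum and 2 mM L-glutamine, preincubated 24 h, then given compound in DMSO. After 48 h continuous exposure, cell growth was estimated by sulforhodamine B protein assay.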

MOLT-4 = test: Growth inhibition of human MOLT4 cells after 48 hrs by sulforhodamine B assay; format: functional; conditions: MOLT-4, 48 h; outline: as §1
SNB-75 = test: Growth inhibition of human SNB75 cells assessed as cell growth at 10 uM after 48 hrs by sulforhodamine B assay; format: functional; conditions: SNB-75, 48 h, read-out: Activity
TK-10 [5] = test: Growth inhibition of human TK10 cells after 48 hrs by sulforhodamine B assay; format: functional; conditions: TK-10, 48 h
Outline: (§3)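 NCI 60-line panel. Cells were grown in medium with 5% fetal calf serum and 2 mM L-glutamine and preincubated 24 h in plates. Compound in DMSO was added at 10^-4 to 10^-8 M (five 10-fold levels), with continuous exposure for 48 h. Growth was read by SRB protein staining. GI50 is the concentration giving 50% reduction in net protein increase versus control cells.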

SK-MEL-28 = test: Growth inhibition of human SK-MEL-28 cells assessed as cell growth at 10 uM after 48 hrs by sulforhodamine B assay; format: functional; conditions: SK-MEL-28, 48 h, read-out: Activity
SW-620 = test: Growth inhibition of human SW620 cells after 48 hrs by sulforhodamine B assay; format: functional; conditions: SW-620, 48 h; outline: as §3
A498 = test: Growth inhibition of human A498 cells after 48 hrs by sulforhodamine B assay; format: functional; conditions: A498, 48 h; outline: as §2
RXF 393 [6] = test: Growth inhibition of human RXF393 cells assessed as cell growth at 10 uM after 48 hrs by sulforhodamine B assay; format: functional; conditions: RXF 393, 48 h, read-out: Activity
SR = test: Growth inhibition of human SR cells after 48 hrs by sulforhodamine B assay; format: functional; outline: as §1
SNB-19 = test: Growth inhibition of human SNB19 cells after 48 hrs by sulforhodamine B assay; format: functional; conditions: SNB-19, 48 h; outline: as §1
SF-295 = test: Growth inhibition of human SF295 cells assessed as cell growth at 10 uM after 48 hrs by sulforhodamine B assay; format: functional; conditions: SF-295, 48 h, read-out: Activity
Rattus norvegicus = test: Antiinflammatory activity in Wistar rat assessed as inhibition of carrageenan-induced paw edema at 0.05 mmol/kg, po administered 30 mins prior challenge measured after 5 hrs; format: functional
Outline: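 Wistar rats of either sex, 150–175 g, fasted 16 h, 6 per group. Dosed orally at 0.05 mmol/kg, suspended in 1% CMC in water (10 ml/kg). 30 min later, 0.1 ml of 1% carrageenan in saline injected subplantar into the left hind paw. Paw volume read by plethysmometer at 0, 3 and 5 h. % inhibition = (1 − Vt/Vc) × 100 against the vehicle group.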

[7] = read-out: LC50 (the source's name)

Cc1cc(O)ccc1C1=NN(c2ccc(S(C)(=O)=O)cc2)C(=O)CC1
growth at 10 µM (CAKI-1): 25.4% | GI50 (RXF 393 [1]): 12.8 µM | LC50 (50% lethal concentration) (RXF 393 [1]): > 100 µM | TGI (RXF 393 [1]): > 100 µM | GI50 (NCI-H460): 3.87 µM | TGI (NCI-H460): > 100 µM | CC50 (NCI-H460; [7]): > 100 µM | growth at 10 µM (HL-60(TB)): 52.6% | growth at 10 µM (IGROV-1): 43.5% | GI50 (CCRF-CEM): 9.09 µM | TGI (CCRF-CEM): > 100 µM | CC50 (CCRF-CEM; [7]): > 100 µM | GI50 (SF-539): 13.2 µM | TGI (SF-539): > 100 µM | CC50 (SF-539; [7]): > 100 µM | growth at 10 µM [2]: 72.2% | GI50 (SK-MEL-5): 5.49 µM | LC50 (SK-MEL-5): > 100 µM | TGI (SK-MEL-5): > 100 µM | GI50 (ACHN): 37.8 µM | LC50 (concentration killing 50% of starting cells) (ACHN): > 100 µM | TGI (ACHN): > 100 µM | growth at 10 µM (SK-OV-3): 85% | GI50 (K562): 3.74 µM | TGI (K562): > 100 µM | CC50 (K562; [7]): > 100 µM | GI50 (HOP-92): 6.49 µM | TGI (HOP-92): > 100 µM | CC50 (HOP-92; [7]): > 100 µM | GI50 (MCF7): 20.7 µM | LC50 (concentration killing 50% of cells) (MCF7): > 100 µM | TGI (MCF7): > 100 µM | growth at 10 µM (OVCAR-4): 98% | growth at 10 µM [3]: 40.6% | growth at 10 µM (TK-10 [4]): 105% | GI50 (MOLT-4): 14.3 µM | LC50 (MOLT-4): > 100 µM | TGI (MOLT-4): > 100 µM | growth at 10 µM (SNB-75): 75.2% | GI50 (TK-10 [5]): 80.5 µM | TGI (TK-10 [5]): > 100 µM | CC50 (TK-10 [5]; [7]): > 100 µM | growth at 10 µM (SK-MEL-28): 81.2% | GI50 (SW-620): 3.32 µM | TGI (SW-620): > 100 µM | CC50 (SW-620; [7]): > 100 µM | GI50 (A498): 2.78 µM | TGI (A498): 45.4 µM | CC50 (A498; [7]): > 100 µM | growth at 10 µM (RXF 393 [6]): 81.2% | GI50 (SR): 3.39 µM | LC50 (SR): > 100 µM | TGI (SR): > 100 µM | GI50 (SNB-19): 50.4 µM | TGI (SNB-19): > 100 µM | CC50 (SNB-19; [7]): > 100 µM | growth at 10 µM (SF-295): 32.1% | inhibition in vivo at 50 µmol/kg (Rattus norvegicus): 52.6%
